Reference: ChEMBL document CHEMBL1287652, “QSAR modeling, synthesis and bioassay of diverse leukemia RPMI-8226 cell line active agents” (2010)

Assays:
Assay type in all cases: functional
[1] = test system: U-251; assay: Antitumor activity against human U251 cells at 10 uM after 48 hrs by sulforhodamine B assay relative to control; settings: U-251, 48 h, values are per cent of control
In short: (§1)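 NCI panel line grown in RPMI-1640 with 5% FBS and 2 mM L-glutamine, plated at 5000–40,000 cells/well, 24 h preincubation. Single final 10 µM from DMSO stock, 48 h at 37 °C, 5% CO2. TCA fixation (10% adherent, 16% suspension), SRB stain, absorbance 515 nm. Percent growth relative to untreated control.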

[2] = test system: SNB-75; assay: Antitumor activity against human SNB75 cells at 10 uM after 48 hrs by sulforhodamine B assay relative to control; settings: SNB-75, 48 h, values are per cent of control
In short: (§2)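 NCI panel lines were grown in RPMI-1640 with 5% FBS and 2 mM L-glutamine and seeded at 5000–40,000 cells/well according to doubling time. After 24 h at 37 °C, 5% CO2, one dose from a DMSO stock was added for 48 h. Cells were TCA-fixed (10% final adherent, 16% suspension), SRB-stained and read at 515 nm. Percent growth is relative to untreated control.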

[3] = test system: TK-10; assay: Antitumor activity against human TK10 cells at 10 uM after 48 hrs by sulforhodamine B assay relative to control; settings: TK-10, 48 h, values are per cent of control; in short: as §1
[4] = test system: NCI-H226; assay: Antitumor activity against human NCI-H226 cells at 10 uM after 48 hrs by sulforhodamine B assay relative to control; settings: NCI-H226, 48 h, values are per cent of control; in short: as §2
[5] = test system: UO-31; assay: Antitumor activity against human UO31 cells at 10 uM after 48 hrs by sulforhodamine B assay relative to control; settings: UO-31, 48 h, values are per cent of control; in short: as §1
[6] = test system: NCI-H522; assay: Antitumor activity against human NCI-H522 cells at 10 uM after 48 hrs by sulforhodamine B assay relative to control; settings: NCI-H522, 48 h, values are per cent of control; in short: as §2
[7] = test system: UACC-62; assay: Antitumor activity against human UACC62 cells at 10 uM after 48 hrs by sulforhodamine B assay relative to control; settings: UACC-62, 48 h, values are per cent of control; in short: as §1
[8] = test system: LOX IMVI; assay: Antitumor activity against human LOXIMVI cells at 10 uM after 48 hrs by sulforhodamine B assay relative to control; settings: values are per cent of control
In short: (§3)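 Single-dose screen in a 55-line panel. Cells in RPMI-1640 with 5% FBS and 2 mM glutamine were preincubated for 24 h, then exposed to compound (DMSO stock diluted in medium) for 48 h at 37 °C with 5% CO2. Cells were fixed with cold TCA, stained with 0.4% SRB in 1% acetic acid, and dye was solubilized in 10 mM Tris base and read at 515 nm. Growth is given as percent of untreated control.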

[9] = test system: SR; assay: Antitumor activity against human SR cells at 10 uM after 48 hrs by sulforhodamine B assay relative to control; settings: values are per cent of control; in short: as §1
[10] = test system: OVCAR-4; assay: Antitumor activity against human OVCAR4 cells at 10 uM after 48 hrs by sulforhodamine B assay relative to control; settings: OVCAR-4, 48 h, values are per cent of control; in short: as §2
[11] = test system: SNB-19; assay: Antitumor activity against human SNB19 cells at 10 uM after 48 hrs by sulforhodamine B assay relative to control; settings: SNB-19, 48 h, values are per cent of control; in short: as §2
[12] = test system: NCI-H23; assay: Antitumor activity against human NCI-H23 cells at 10 uM after 48 hrs by sulforhodamine B assay relative to control; settings: NCI-H23, 48 h, values are per cent of control; in short: as §2
[13] = test system: MDA-MB-231; assay: Antitumor activity against human MDA-MB-231 cells at 10 uM after 48 hrs by sulforhodamine B assay relative to control; settings: MDA-MB-231, 48 h, values are per cent of control; in short: as §3
[14] = test system: MCF7; assay: Antitumor activity against human MCF7 cells at 10 uM after 48 hrs by sulforhodamine B assay relative to control; settings: MCF7, 48 h, values are per cent of control; in short: as §3
[15] = test system: SK-MEL-2; assay: Antitumor activity against human SK-MEL-2 cells at 10 uM after 48 hrs by sulforhodamine B assay relative to control; settings: SK-MEL-2, 48 h, values are per cent of control; in short: as §2
[16] = test system: Malme-3M; assay: Antitumor activity against human MALME-3M cells at 10 uM after 48 hrs by sulforhodamine B assay relative to control; settings: values are per cent of control; in short: as §3
[17] = test system: SW-620; assay: Antitumor activity against human SW620 cells at 10 uM after 48 hrs by sulforhodamine B assay relative to control; settings: SW-620, 48 h, values are per cent of control; in short: as §1
[18] = test system: OVCAR-5; assay: Antitumor activity against human OVCAR5 cells at 10 uM after 48 hrs by sulforhodamine B assay relative to control; settings: OVCAR-5, 48 h, values are per cent of control; in short: as §2
[19] = test system: HL-60(TB); assay: Antitumor activity against human HL-60(TB) cells at 10 uM after 48 hrs by sulforhodamine B assay relative to control; settings: HL-60, 48 h
In short: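 Single-dose NCI screen. Cells were in RPMI-1640 with 5% FBS and 2 mM L-glutamine, plated by doubling time and held 24 h at 37 °C in 5% CO2 before dosing. Exposure was 48 h. Suspension cells were fixed in situ with TCA (final 16%), SRB-stained, and read at 515 nm. Percentage growth was expressed relative to untreated control cells.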

[20] = test system: NCI-H322M; assay: Antitumor activity against human NCI-H322M cells at 10 uM after 48 hrs by sulforhodamine B assay relative to control; settings: values are per cent of control; in short: as §2
[21] = test system: OVCAR-3; assay: Antitumor activity against human OVCAR-3 cells at 10 uM after 48 hrs by sulforhodamine B assay relative to control; settings: OVCAR-3, 48 h, values are per cent of control; in short: as §2
[22] = test system: ACHN; assay: Antitumor activity against human ACHN cells at 10 uM after 48 hrs by sulforhodamine B assay relative to control; settings: values are per cent of control; in short: as §3
[23] = test system: BT-549; assay: Antitumor activity against human BT549 cells at 10 uM after 48 hrs by sulforhodamine B assay relative to control; settings: BT-549, 48 h, values are per cent of control; in short: as §3
[24] = test system: DU-145; assay: Antitumor activity against human DU145 cells at 10 uM after 48 hrs by sulforhodamine B assay relative to control; settings: DU-145, 48 h, values are per cent of control; in short: as §3
[25] = test system: MOLT-4; assay: Antitumor activity against human MOLT4 cells at 10 uM after 48 hrs by sulforhodamine B assay relative to control; settings: MOLT-4, 48 h, values are per cent of control; in short: as §2
[26] = test system: SF-295; assay: Antitumor activity against human SF295 cells at 10 uM after 48 hrs by sulforhodamine B assay relative to control; settings: SF-295, 48 h, values are per cent of control; in short: as §2
[27] = test system: SN12C; assay: Antitumor activity against human SN12C cells at 10 uM after 48 hrs by sulforhodamine B assay relative to control; settings: values are per cent of control; in short: as §2
[28] = test system: COLO 205; assay: Antitumor activity against human COLO205 cells at 10 uM after 48 hrs by sulforhodamine B assay relative to control; settings: COLO 205, 48 h, values are per cent of control; in short: as §3
[29] = test system: PC-3; assay: Antitumor activity against human PC3 cells at 10 uM after 48 hrs by sulforhodamine B assay relative to control; settings: PC-3, 48 h, values are per cent of control; in short: as §2

Row | Compound | growth, % of control at 10 µM [1] [%] | growth, % of control at 10 µM [2] [%] | growth, % of control at 10 µM [3] [%] | growth, % of control at 10 µM [4] [%] | growth, % of control at 10 µM [5] [%] | growth, % of control at 10 µM [6] [%] | growth, % of control at 10 µM [7] [%] | growth, % of control at 10 µM [8] [%] | growth, % of control at 10 µM [9] [%] | growth, % of control at 10 µM [10] [%] | growth, % of control at 10 µM [11] [%] | growth, % of control at 10 µM [12] [%] | growth, % of control at 10 µM [13] [%] | growth, % of control at 10 µM [14] [%] | growth, % of control at 10 µM [15] [%] | growth, % of control at 10 µM [16] [%] | growth, % of control at 10 µM [17] [%] | growth, % of control at 10 µM [18] [%] | inhibition at 10 µM [19] [%] | growth, % of control at 10 µM [20] [%] | also measured
1 | COc1ccc(NC(=O)Nc2ccccc2OCCCOc2ccccc2NC(=O)Nc2ccc(OC)cc2)cc1 | -50.9 | -34.8 | 22 | 87.1 | -20.7 | 63.7 | 3.9 | 23.7 | -39.7 | -67.2 | 47.6 | 2.8 | 34 | 28.2 | 65.8 | 55.1 | 0.7 | 46 | 18.8 | 82.4 | growth, % of control at 10 µM [21]: -11.4%; growth, % of control at 10 µM [22]: 46.3%; growth, % of control at 10 µM [23]: 81.2%; growth, % of control at 10 µM [24]: 39.4%; growth, % of control at 10 µM [25]: -5.8%; growth, % of control at 10 µM [26]: 49%; growth, % of control at 10 µM [27]: -21.3%; growth, % of control at 10 µM [28]: 18.6%; growth, % of control at 10 µM [29]: -36.5%
2 | COc1ccc(NC(=O)Nc2ccc(OCCCOc3ccc(NC(=O)Nc4ccc(OC)cc4)cc3)cc2)cc1 | 89.8 | 101 | 123 | 121 | 71.4 | 98.3 | 109 | 99.3 | 90.4 | 109 | 94.5 | 94.5 | 93.3 | 55 | 108 | 93.3 | 118 | 88.4 | 90.4 | 90.2 | growth, % of control at 10 µM [21]: 116%; growth, % of control at 10 µM [22]: > 100%; growth, % of control at 10 µM [23]: 88.1%; growth, % of control at 10 µM [24]: 107%; growth, % of control at 10 µM [25]: 95.5%; growth, % of control at 10 µM [26]: 71.7%; growth, % of control at 10 µM [27]: 87.3%; growth, % of control at 10 µM [28]: 124%; growth, % of control at 10 µM [29]: 108%
3 | O=C(Nc1ccc(Cl)cc1)Nc1ccc(OCCCOc2ccc(NC(=O)Nc3ccc(Cl)cc3)cc2)cc1 | 103 | 92.2 | 129 | 123 | 68.8 | 91.6 | 98.9 | 98.1 | 88.7 | 110 | 108 | 96.5 | 111 | 103 | 118 | 101 | 104 | 94.6 | 105 | 102 | growth, % of control at 10 µM [21]: 112%; growth, % of control at 10 µM [22]: 106%; growth, % of control at 10 µM [23]: 102%; growth, % of control at 10 µM [24]: 121%; growth, % of control at 10 µM [25]: 118%; growth, % of control at 10 µM [26]: 97.3%; growth, % of control at 10 µM [27]: 105%; growth, % of control at 10 µM [28]: 166%; growth, % of control at 10 µM [29]: 93%
